Reference: ChEMBL document CHEMBL1133111, “Structure-based discovery of small molecule inhibitors targeted to protein tyrosine phosphatase 1B” (J Med Chem, 2000)
Several values for one entry are separate records, joined by “and”; a condition that tells them apart may be missing. Equal values may be shown once.

Assays:
[1] = molecular target: T1, Tyrosine-protein phosphatase non-receptor type 1 (Homo sapiens) (UniProt P18031); assay: Inhibitory activity against protein tyrosine phosphatases (PTP1B) (Kis=slope inhibitory constant)
T1 sequence (whole entry): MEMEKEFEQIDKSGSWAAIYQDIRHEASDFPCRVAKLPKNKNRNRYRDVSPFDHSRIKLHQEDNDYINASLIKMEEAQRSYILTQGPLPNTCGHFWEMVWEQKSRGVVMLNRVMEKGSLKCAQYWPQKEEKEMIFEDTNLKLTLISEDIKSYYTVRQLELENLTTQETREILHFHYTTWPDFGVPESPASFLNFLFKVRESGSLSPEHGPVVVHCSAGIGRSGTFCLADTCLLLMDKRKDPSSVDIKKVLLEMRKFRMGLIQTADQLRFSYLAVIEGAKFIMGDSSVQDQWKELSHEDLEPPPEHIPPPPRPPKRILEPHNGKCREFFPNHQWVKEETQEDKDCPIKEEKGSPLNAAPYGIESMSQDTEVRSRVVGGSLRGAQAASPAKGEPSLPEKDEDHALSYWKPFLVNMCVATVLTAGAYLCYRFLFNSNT
In short: (§1)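 Recombinant enzymes used: human PTP1B and LAR bearing both PTPase domains. Compounds were dissolved in DMSO, with 10% DMSO final in all reactions. Buffer was 50 mM 3,3-dimethylglutarate, pH 7.0, ionic strength 0.15 M set with NaCl, at 30 °C. Initial rates of pNPP hydrolysis were measured at eight substrate levels (0.2–5 Km) and three fixed inhibitor levels. Reactions were quenched with NaOH and read at A405 (ε 18 000 M⁻¹ cm⁻¹), correcting for non-enzymatic hydrolysis. Kis (slope) and Kii (intercept) were obtained from steady-state kinetics.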

[2] = molecular target: Dual specificity protein phosphatase 3 (Homo sapiens) (UniProt P51452); assay: Inhibitory activity against human recombinant vaccinia H1 related phosphatase (Dual specificity protein phosphatase 3)
In short: (§2)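 Recombinant enzymes: human PTP1B; human PTPα intracellular fragment with both PTPase domains, cleaved from GST fusion; LAR with both PTPase domains; VHR purified to homogeneity. pNPP hydrolysis at 30 °C, pH 7.0, 50 mM 3,3-dimethylglutarate, ionic strength 0.15 M (NaCl), 10% DMSO final. Quenched with 1 N NaOH, A405 read. Ki from eight pNPP levels (0.2–5 Km) at three inhibitor concentrations.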

[3] = molecular target: Receptor-type tyrosine-protein phosphatase alpha (Homo sapiens) (UniProt P18433); assay: Inhibitory activity against protein tyrosine phosphatases alpha (PTP alpha); in short: as §2
[4] = molecular target: Receptor-type tyrosine-protein phosphatase F (Rattus norvegicus) (UniProt Q64604); assay: (§3) Inhibitory activity against rat recombinant leukocyte-common antigen-related molecule (LAR); in short: as §2
[5] = molecular target: T1, Tyrosine-protein phosphatase non-receptor type 1 (Homo sapiens); assay: Inhibitory activity against protein tyrosine phosphatases (PTP1B); no inhibition at 1 mM
[6] = molecular target: Receptor-type tyrosine-protein phosphatase F (Rattus norvegicus) (UniProt Q64604); assay: as §3; in short: as §1; remark: listed apart in the source
[7] = molecular target: T1, Tyrosine-protein phosphatase non-receptor type 1 (Homo sapiens); assay: Inhibitory activity against protein tyrosine phosphatases (PTP1B) (Kii=intercept inhibitory constant); in short: as §1

Sequence of Receptor-type tyrosine-protein phosphatase F (Rattus norvegicus) (Q64604 whole entry): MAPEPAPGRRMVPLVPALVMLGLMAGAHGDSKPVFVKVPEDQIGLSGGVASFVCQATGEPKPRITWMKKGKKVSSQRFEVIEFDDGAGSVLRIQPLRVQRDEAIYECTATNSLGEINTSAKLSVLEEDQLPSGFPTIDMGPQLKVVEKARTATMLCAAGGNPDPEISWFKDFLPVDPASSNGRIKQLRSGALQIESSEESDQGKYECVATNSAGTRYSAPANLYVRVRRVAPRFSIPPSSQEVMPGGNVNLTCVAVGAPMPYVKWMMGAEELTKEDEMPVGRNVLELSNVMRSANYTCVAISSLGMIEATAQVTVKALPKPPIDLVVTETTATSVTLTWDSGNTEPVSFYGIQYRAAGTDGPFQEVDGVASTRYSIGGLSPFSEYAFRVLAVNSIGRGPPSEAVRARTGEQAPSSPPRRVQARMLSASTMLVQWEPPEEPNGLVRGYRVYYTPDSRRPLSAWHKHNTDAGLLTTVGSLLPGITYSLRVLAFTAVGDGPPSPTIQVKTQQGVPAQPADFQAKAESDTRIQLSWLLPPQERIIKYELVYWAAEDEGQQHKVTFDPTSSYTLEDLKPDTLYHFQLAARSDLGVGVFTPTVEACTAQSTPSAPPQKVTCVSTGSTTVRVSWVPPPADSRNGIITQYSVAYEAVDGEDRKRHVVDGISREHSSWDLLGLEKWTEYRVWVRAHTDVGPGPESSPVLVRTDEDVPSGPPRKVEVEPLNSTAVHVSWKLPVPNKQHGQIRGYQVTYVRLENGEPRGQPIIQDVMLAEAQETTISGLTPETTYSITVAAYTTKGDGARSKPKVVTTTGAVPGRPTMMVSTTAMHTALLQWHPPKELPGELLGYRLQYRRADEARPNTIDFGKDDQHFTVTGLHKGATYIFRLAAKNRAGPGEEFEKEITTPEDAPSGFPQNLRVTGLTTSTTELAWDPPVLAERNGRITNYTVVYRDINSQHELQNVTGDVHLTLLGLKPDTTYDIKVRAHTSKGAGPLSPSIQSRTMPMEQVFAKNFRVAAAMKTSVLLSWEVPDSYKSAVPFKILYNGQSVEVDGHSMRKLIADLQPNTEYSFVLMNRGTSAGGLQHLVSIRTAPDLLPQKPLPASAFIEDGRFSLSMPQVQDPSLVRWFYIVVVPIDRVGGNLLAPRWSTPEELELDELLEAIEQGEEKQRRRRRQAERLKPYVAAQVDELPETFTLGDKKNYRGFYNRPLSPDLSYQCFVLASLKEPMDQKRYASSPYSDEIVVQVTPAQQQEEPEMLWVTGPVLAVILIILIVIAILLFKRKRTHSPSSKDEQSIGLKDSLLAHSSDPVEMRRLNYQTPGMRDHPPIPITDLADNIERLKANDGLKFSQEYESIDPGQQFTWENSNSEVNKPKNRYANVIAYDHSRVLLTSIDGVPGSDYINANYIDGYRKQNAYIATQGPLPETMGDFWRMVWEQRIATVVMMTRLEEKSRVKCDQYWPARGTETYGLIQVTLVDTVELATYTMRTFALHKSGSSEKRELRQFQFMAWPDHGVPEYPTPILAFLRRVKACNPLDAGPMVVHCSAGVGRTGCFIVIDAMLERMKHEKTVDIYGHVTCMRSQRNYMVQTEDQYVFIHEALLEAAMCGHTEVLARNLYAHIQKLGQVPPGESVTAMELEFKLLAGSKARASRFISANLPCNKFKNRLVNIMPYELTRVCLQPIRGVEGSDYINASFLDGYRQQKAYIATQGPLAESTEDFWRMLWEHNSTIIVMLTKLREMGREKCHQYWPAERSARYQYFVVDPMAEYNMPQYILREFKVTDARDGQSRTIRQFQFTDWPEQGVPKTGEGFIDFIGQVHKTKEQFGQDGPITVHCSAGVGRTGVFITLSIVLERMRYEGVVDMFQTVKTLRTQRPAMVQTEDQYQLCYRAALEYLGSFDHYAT
Sequence of Receptor-type tyrosine-protein phosphatase alpha (Homo sapiens) (P18433 20-802 limits assumed): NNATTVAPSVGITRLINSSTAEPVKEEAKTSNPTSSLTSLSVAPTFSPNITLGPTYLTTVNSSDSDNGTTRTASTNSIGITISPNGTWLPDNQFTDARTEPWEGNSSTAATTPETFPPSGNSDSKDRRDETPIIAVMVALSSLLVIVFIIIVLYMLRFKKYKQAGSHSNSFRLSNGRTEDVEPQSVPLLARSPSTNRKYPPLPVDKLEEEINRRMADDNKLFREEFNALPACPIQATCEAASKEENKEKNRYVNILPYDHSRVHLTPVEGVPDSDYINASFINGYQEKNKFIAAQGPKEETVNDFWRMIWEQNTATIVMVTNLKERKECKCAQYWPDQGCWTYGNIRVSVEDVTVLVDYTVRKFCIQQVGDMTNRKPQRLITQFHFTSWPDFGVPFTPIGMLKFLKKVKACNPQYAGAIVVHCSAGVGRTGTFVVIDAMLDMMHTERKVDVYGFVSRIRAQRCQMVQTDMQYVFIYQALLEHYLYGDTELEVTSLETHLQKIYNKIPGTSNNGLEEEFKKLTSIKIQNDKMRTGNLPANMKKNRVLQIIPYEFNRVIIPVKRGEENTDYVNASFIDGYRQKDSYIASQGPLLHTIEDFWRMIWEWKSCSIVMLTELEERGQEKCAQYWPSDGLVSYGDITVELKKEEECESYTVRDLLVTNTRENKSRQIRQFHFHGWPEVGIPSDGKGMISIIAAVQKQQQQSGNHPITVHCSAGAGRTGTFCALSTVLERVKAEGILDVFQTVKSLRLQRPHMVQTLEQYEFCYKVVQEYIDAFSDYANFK
Sequence of Dual specificity protein phosphatase 3 (Homo sapiens) (P51452 whole entry, looked up, the tested form may be a part): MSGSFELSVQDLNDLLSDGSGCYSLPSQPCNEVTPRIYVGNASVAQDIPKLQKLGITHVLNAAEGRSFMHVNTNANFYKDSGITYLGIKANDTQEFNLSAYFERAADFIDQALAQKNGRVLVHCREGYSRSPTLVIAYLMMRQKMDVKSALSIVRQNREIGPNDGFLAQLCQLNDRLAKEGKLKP

| Compound | Kis [1] [µM] | Kis [2] [µM] | Kis [3] [µM] | Kis [4] | NI [5] | Kii [6] [µM] | Kii [7] [µM] |
| --- | --- | --- | --- | --- | --- | --- | --- |
| O=C(O)c1cc(NCn2c(S)nc3ccccc32)ccc1O | 61 | > 100 | 180 | > 100 µM |  |  |  |
| C[C@]12CC[C@@H]3c4ccc(OS(=O)(=O)O)cc4CC[C@H]3[C@@H]1CC[C@@H]2O |  |  |  |  | no inhibition at 1 mM |  |  |
| O=C1c2ccccc2-c2cc([N+](=O)[O-])cc3cccc1c23 | 21 | > 100 | > 100 | 68 µM and 57 µM |  |  |  |
| O=C(O)c1ccc(Oc2ccc(C(=O)c3ccc4c(c3)C(=O)OC4=O)cc2)cc1 | 510 | > 1000 | > 1000 | > 1000 µM |  |  |  |
| Cc1ccc2c(c1)nc(S)n2CNc1ccc(C(=O)O)c(O)c1 | 750 |  |  |  |  |  |  |
| O=S(=O)(O)c1ccc2c3c(ccc2c1)CCCC3 | 240 | > 1000 | 410 | > 1000 µM |  |  |  |
| O=C(O)c1ccccc1O | 19400 |  |  |  |  |  |  |
| O=C(/C=C/c1cccc([N+](=O)[O-])c1)c1c(O)nc2cc([N+](=O)[O-])ccc2c1-c1ccccc1 | 54 | > 100 | > 100 | > 100 µM |  |  |  |
| C[C@]12CC[C@@H]3c4ccc(OS(=O)(=O)O)cc4CC[C@H]3[C@@H]1CCC2=O | 2100 |  |  |  |  |  |  |
| O=[N+]([O-])c1ccc(OS(=O)(=O)O)cc1 | 10000 |  |  |  |  |  |  |
| O=C(CSc1nnc(Nc2ccc(F)cc2)s1)c1ccc(Cl)cc1 | 110 | > 100 | 57 | 53 µM |  | 92 | 131 |
| O=S(=O)(O)Oc1c2ccccc2c2ccc3c(OS(=O)(=O)O)c4ccccc4c4ccc1c2c34 | 39 | > 100 | > 100 | > 100 µM |  |  |  |
